In ChEMBL document CHEMBL1122578, “A colon-specific drug-delivery system based on drug glycosides and the glycosidases of colonic bacteria” (J Med Chem, 1984):

Key:
Assay type in all cases: functional, organism-based
Rattus norvegicus [1] = assay: Recovery of glucoside from small intestine at 3h after administration of 7.5 mg of the compound
Method in brief: (§1)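 Male Sprague-Dawley rats (ca. 250 g), fasted 16 h, water withdrawn ≥30 min before dosing; glucoside 7.5 mg by gastric intubation in 0.5 mL water/95% EtOH (3:1). Killed by CO2 then thoracotomy at 3–6 h; small intestine and cecum removed. Contents (MeOH) and tissues (0.01 M KH2PO4) homogenized with internal-standard steroid, centrifuged, filtered, quantified by C-18 HPLC-UV (MeOH/0.01 M KH2PO4 56.5:43.5); mean of four animals.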

Rattus norvegicus [2] = assay: Recovery of glucoside from cecum at 6 hr after administration of 7.5 mg of the compound; conditions: Caecum; method in brief: as §1
Rattus norvegicus [3] = assay: Recovery of glucoside from small intestine at 5 hr after administration of 7.5 mg of the compound; method in brief: as §1
Rattus norvegicus [4] = assay: Recovery of glucoside from cecum at 3h after administration of 7.5 mg of the compound; conditions: Caecum; method in brief: as §1
Rattus norvegicus [5] = assay: Recovery of glucoside from cecum at 4 hr after administration of 7.5 mg of the compound; conditions: Caecum; method in brief: as §1
Rattus norvegicus [6] = assay: Recovery of glucoside from small intestine at 6 hr after administration of 7.5 mg of the compound; method in brief: as §1
Rattus norvegicus [7] = assay: Recovery of glucoside from small intestine at 4 hr after administration of 7.5 mg of the compound; method in brief: as §1
Rattus norvegicus [8] = assay: Recovery of glucoside from cecum at 5 hr after administration of 7.5 mg of the compound; conditions: Caecum; method in brief: as §1
Rattus norvegicus [9] = assay: Recovery of glucoside from cecum at 3h after administration of 7.5 mg.; conditions: Caecum; method in brief: as §1
Rattus norvegicus [10] = assay: Recovery of steroid from cecum at 4 hr after administration of 7.5 mg of the compound; conditions: Caecum; method in brief: as §1
Rattus norvegicus [11] = assay: Recovery of steroid from cecum at 5 hr after administration of 7.5 mg of the compound; conditions: Caecum; method in brief: as §1
Rattus norvegicus [12] = assay: Recovery of steroid from small intestine at 3h after administration of 7.5 mg of the compound; method in brief: as §1
Rattus norvegicus [13] = assay: Recovery of steroid from small intestine at 5 hr after administration of 7.5 mg of the compound; method in brief: as §1
Rattus norvegicus [14] = assay: Recovery of steroid from cecum at 3h after administration of 7.5 mg of the compound; conditions: Caecum; method in brief: as §1
Rattus norvegicus [15] = assay: Recovery of steroid from small intestine at 6 hr after administration of 7.5 mg of the compound; method in brief: as §1
Rattus norvegicus [16] = assay: Recovery of steroid from small intestine at 4 hr after administration of 7.5 mg of the compound; method in brief: as §1
Rattus norvegicus [17] = assay: Recovery of steroid from cecum at 6 hr after administration of 7.5 mg of the compound; conditions: Caecum; method in brief: as §1

Row | Structure (SMILES) | Recovery (Rattus norvegicus [1]) [mg] | Recovery (Rattus norvegicus [2]) [mg] | Recovery (Rattus norvegicus [3]) [mg] | Recovery (Rattus norvegicus [4]) [mg] | Recovery (Rattus norvegicus [5]) [mg] | Recovery (Rattus norvegicus [6]) [mg] | Recovery (Rattus norvegicus [7]) [mg] | Recovery (Rattus norvegicus [8]) [mg] | Recovery (Rattus norvegicus [9]) [mg] | Recovery (Rattus norvegicus [10]) [mg] | Recovery (Rattus norvegicus [11]) [mg] | Recovery (Rattus norvegicus [12]) [mg] | Recovery (Rattus norvegicus [13]) [mg] | Recovery (Rattus norvegicus [14]) [mg] | Recovery (Rattus norvegicus [15]) [mg] | Recovery (Rattus norvegicus [16]) [mg] | Recovery (Rattus norvegicus [17]) [mg]
1 | C[C@]12C=CC(=O)C=C1CC[C@@H]1[C@@H]2C(O)C[C@@]2(C)[C@H]1CC[C@]2(O)C(=O)CO[C@@H]1O[C@H](CO)[C@@H](O)[C@H](O)[C@H]1O (some centres not stated) | 1.57 | 0.06 | 0.19 | 0 | 0 | 0.18 | 1.73 | 0 |  |  |  |  |  |  |  |  | 
2 | C[C@@H]1CC2C3CCC4=CC(=O)C=CC4(C)[C@@]3(F)C(O)CC2(C)[C@@]1(O)C(=O)CO[C@@H]1O[C@H](CO)[C@@H](O)[C@H](O)[C@H]1O (some centres not stated) | 5.61 | 0.04 | 0.24 |  | 0.02 | 0.94 | 5 | 0.23 | 0.21 |  |  |  |  |  |  |  | 
3 | C[C@]12C=CC(=O)C=C1CC[C@@H]1[C@@H]2[C@@H](O)C[C@@]2(C)[C@H]1CC[C@]2(O)C(=O)CO |  |  |  |  |  |  |  |  |  | 0 | 0.57 | 0.3 | 0.09 | 0 | 0.03 | 0.18 | 0.29
4 | C[C@@H]1C[C@H]2[C@@H]3CCC4=CC(=O)C=C[C@]4(C)[C@@]3(F)[C@@H](O)C[C@]2(C)[C@@]1(O)C(=O)CO |  |  |  |  |  |  |  |  |  | 0.05 | 2.24 | 0.13 | 0.12 | 0.09 | 0.18 | 0.11 | 1.66
